Assay: Inhibition of IL-1-alpha-induced NF-kappaB activation in HeLa cells assessed as blocking of p50/p65 nuclear translocation
Format: cell-based
Settings: Homo sapiens
In short: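 HeLa cells stimulated with IL-1α (5 ng/ml) with or without compound for 30 min, then fixed and immunostained for p65 with Hoechst nuclear counterstain. Plates were scanned by fluorescence imaging microscopy. IC50 = concentration reducing nuclear minus cytoplasmic p65 fluorescence by 50%.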

SMILES | IC50
Cc1ccc2c(c1)C(=O)N(c1c(C(C)C)cccc1C(C)C)C2=O | > 50 µM
CC(C)c1cccc(C(C)C)c1N1C(=O)c2ccc(Cl)cc2C1=O | > 50 µM
CC(C)c1cccc(C(C)C)c1N1C(=O)c2ccc(OS(N)(=O)=O)cc2C1=O | > 50 µM
O=C1c2ccc(O)cc2C(=O)N1c1c(Cl)cccc1Cl | > 50 µM
CC(=O)Nc1ccc2c(c1)C(=O)N(c1c(C(C)C)cccc1C(C)C)C2=O | > 50 µM
CCCc1ccccc1N1C(=O)c2ccc(O)cc2C1=O | > 50 µM
CC(C)c1cccc(C(C)C)c1N1C(=O)c2ccc(C(=O)O)cc2C1=O | > 50 µM
CC(C)c1cccc(C(C)C)c1N1C(=O)c2cccc([N+](=O)[O-])c2C1=O | > 50 µM
CCc1cccc(CC)c1N1C(=O)c2ccc(O)cc2C1=O | > 50 µM
O=C1c2ccc(O)cc2C(=O)N1c1c(F)cccc1F | > 50 µM
CC(C)c1cccc(C(C)C)c1N1C(=O)c2ccc([N+](=O)[O-])cc2C1=O | > 50 µM
Cc1cccc(C)c1N1C(=O)c2ccc(O)cc2C1=O | > 50 µM
CC(C)c1cccc(C(C)C)c1N1C(=O)c2cccc(N)c2C1=O | > 50 µM
CC(C)(C)c1ccccc1N1C(=O)c2ccc(O)cc2C1=O | > 50 µM
COC(=O)c1ccc2c(c1)C(=O)N(c1c(C(C)C)cccc1C(C)C)C2=O | > 50 µM
CC(C)c1cccc(C(C)C)c1N1C(=O)c2ccccc2C1=O | > 50 µM

Further lines, results first:

IC50 | SMILES
> 50 µM | CC(C)c1ccccc1N1C(=O)c2ccc(O)cc2C1=O
0.1 µM | CC(C)(C)c1ccc(S(=O)(=O)/C=C/C#N)cc1 [BAY-11-7085]
29.5 µM | CC(C)c1cccc(C(C)C)c1N1C(=O)c2ccc(N)cc2C1=O
0.53 µM | CC(C)c1cccc(C(C)C)c1N1C(=O)c2ccc(O)cc2C1=O
2.04 µM | O=C1CCC(N2C(=O)c3ccccc3C2=O)C(=O)N1 (centres undefined) [THALIDOMIDE]
4.95 µM | CC(C)c1cccc(C(C)C)c1N1C(=O)c2cccc(O)c2C1=O
0.43 µM | O=C1c2ccc(O)cc2C(=O)N1c1c(Br)cccc1Br
1.27 µM | Nc1cccc2c1C(=O)N(C1CCC(=O)NC1=O)C2=O (centres undefined) [POMALIDOMIDE]

Reference: ChEMBL document CHEMBL1140471, “Inhibitors of NF-kappaB derived from thalidomide” (Bioorg Med Chem Lett, 2007)
